Data reported in ChEMBL document CHEMBL4411319, “Discovery of Macrocyclic Inhibitors of Apurinic/Apyrimidinic Endonuclease 1” (J Med Chem, 2019).

Legend:
[1] = target: T1, DNA repair nuclease/redox regulator APEX1 (Homo sapiens, UniProt P27695); assay: Inhibition of full length human APE1 assessed as reduction in endonuclease activity by measuring DNA cleavage of abasic sites using 6-FAM labelled two annealed oligonucleotides as AP site mimic substrate by fluorescence-based assay
Outline: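 Purified full-length APE1 (0.25-1.25 nM) added at once to 50 nM annealed duplex: 5'-6-FAM-labelled AP-site-mimic strand paired with a quencher-labelled strand. Buffer 50 mM Tris, 1 mM MgCl2, 50 mM NaCl, pH 7.5. Compound in triplicate, 10-point 1:2 dilution from 100 μM. Fluorescence from cleavage read kinetically at five 1-min intervals. Reaction rate compared with DMSO vehicle.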

[2] = Cytotoxicity against human Pa02C cells after 48 hrs by Alamar Blue-based assay; type: functional, cell-based
Outline: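 Patient-derived pancreatic Pa02c cells, low passage, kept in DMEM with 10% FBS. Plated at 2000 cells/well on poly-D-lysine-coated plates and grown overnight at 37 °C, 5% CO2. Dosed in 5% FBS DMEM from 100 μM, 1:2 serial dilution, 5 points, with DMSO vehicle and drug-background wells. Grown 48 h, then fresh medium with 10% Alamar Blue for 4 h and fluorescence read. Background subtracted, normalized to media alone, mean with standard error.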

[3] = target: T1, DNA repair nuclease/redox regulator APEX1; assay: Inhibition of APE1 in human ST8814 cells assessed as effect on MMS-induced DNA damage by measuring tail DNA level at 100 uM after 1 hr in presence of MMS by comet assay; type: cell-based; parameters: scale not given: the % may be the effect or the level left
Outline: (§1)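 Malignant peripheral nerve sheath tumor ST8814 cells seeded at 130,000/well in DMEM + 10% FBS and grown overnight. Treated 1 h at 37 °C in Opti-MEM with compound (100 μM or EC30) alone or with 1.0 mM MMS. Trypsinized, then alkaline comet assay: lysis 60 min, unwinding at pH 13 for 20 min, electrophoresis at 1 V/cm for 30 min, SYBR Gold stain. Percent tail DNA averaged over 20 comets; two independent experiments.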

[4] = Induction of DNA damage in human ST8814 cells measuring tail DNA level at 100 uM after 1 hr in presence of MMS by comet assay (reference value: 16%); type: functional; outline: as §1

T1 sequence (P27695 whole entry): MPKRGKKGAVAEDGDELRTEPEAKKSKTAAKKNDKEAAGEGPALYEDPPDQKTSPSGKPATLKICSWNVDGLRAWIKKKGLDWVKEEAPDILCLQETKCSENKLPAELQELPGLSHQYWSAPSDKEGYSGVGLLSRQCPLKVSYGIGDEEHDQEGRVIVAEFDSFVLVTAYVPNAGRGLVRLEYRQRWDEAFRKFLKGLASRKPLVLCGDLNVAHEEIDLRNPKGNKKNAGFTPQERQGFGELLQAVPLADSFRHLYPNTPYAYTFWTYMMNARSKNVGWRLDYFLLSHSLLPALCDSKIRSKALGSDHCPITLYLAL

IC50 [1]	inhibition [1]	Structure (SMILES)	EC50 [2]	Activity [3]	Activity [4]
33.2 µM		Cc1ccc(S(=O)(=O)n2cccc2[C@@H]2NC(=O)[C@H](Cc3c[nH]c4ccccc34)NC(=O)CCNC(=O)C/C=C/[C@@H]2C)cc1	58.4 µM	96%	12%
	Dose-dependent effect	Cc1ccc(S(=O)(=O)n2cccc2[C@@H]2NC(=O)[C@H](Cc3c[nH]c4ccccc34)NC(=O)C(c3ccccc3)CCOC(=O)C/C=C/[C@@H]2C)cc1 (stereo partly specified)			
5.7 µM		Cc1ccc(S(=O)(=O)n2cccc2[C@@H]2NC(=O)[C@H](Cc3c[nH]c4ccccc34)NC(=O)C[C@@H](c3ccc(F)cc3)NC(=O)C/C=C/[C@@H]2C)cc1	> 100 µM		
	Dose-dependent effect	Cc1ccc(S(=O)(=O)n2cccc2[C@@H]2NC(=O)[C@H](Cc3c[nH]c4ccccc34)NC(=O)C(Oc3ccccc3)CCOC(=O)C/C=C/[C@@H]2C)cc1 (stereo partly specified)			
10.6 µM		Cc1ccc(S(=O)(=O)n2cccc2[C@@H]2NC(=O)[C@H](Cc3c[nH]c4ccccc34)NC(=O)CCCOC(=O)C/C=C/[C@@H]2C)cc1	> 100 µM		
29.2 µM		Cc1ccc(S(=O)(=O)n2cccc2[C@@H]2NC(=O)[C@H](Cc3c[nH]c4ccccc34)NC(=O)CCCNC(=O)C/C=C/[C@@H]2C)cc1	35 µM		
> 50 µM		Cc1ccc(S(=O)(=O)n2cccc2[C@@H]2NC(=O)[C@H](Cc3c[nH]c4ccccc34)NC(=O)CCCCNC(=O)C/C=C/[C@@H]2C)cc1	> 100 µM		
9.3 µM		Cc1ccc(S(=O)(=O)n2cccc2[C@@H]2NC(=O)[C@H](Cc3c[nH]c4ccccc34)NC(=O)CCCCOC(=O)C/C=C/[C@@H]2C)cc1	> 100 µM	27%	26%

Further lines, the compound ahead of its results:

Structure (SMILES)	IC50 [1]	inhibition [1]	EC50 [2]	Activity [3]	Activity [4]
Cc1ccc(S(=O)(=O)n2cccc2[C@@H]2NC(=O)[C@H](Cc3c[nH]c4ccccc34)NC(=O)C[C@@H](c3ccc(C(F)(F)F)cc3)NC(=O)C/C=C/[C@@H]2C)cc1	1.3 µM		> 100 µM	95%	18%
C[C@H]1/C=C/CC(=O)N[C@H](c2ccc(Cl)cc2)CC(=O)N[C@@H](Cc2c[nH]c3ccccc23)C(=O)N[C@H]1c1ccccc1	> 100 µM		22 µM		
C[C@H]1/C=C/CC(=O)OCCCCC(=O)N[C@@H](Cc2c[nH]c3ccccc23)C(=O)N[C@H]1c1ccccc1	63.5 µM		> 50 µM		
CC(=O)Nc1sc2c(c1-c1nc3ccccc3s1)CCN(C(C)C)C2				34%	17%
C[C@H]1/C=C/CC(=O)OCCC(Oc2ccc3c(c2)OCO3)C(=O)N[C@@H](Cc2c[nH]c3ccccc23)C(=O)N[C@H]1c1ccccc1 (stereo partly specified)	1.8 µM	Dose-dependent effect			
C[C@H]1/C=C/CC(=O)N[C@H](c2ccc(C(F)(F)F)cc2)CC(=O)N[C@@H](Cc2c[nH]c3ccccc23)C(=O)N[C@H]1c1ccccc1	26.5 µM		58.5 µM	67%	12%
Cc1ccc(S(=O)(=O)n2cccc2[C@@H]2NC(=O)[C@H](Cc3c[nH]c4ccccc34)NC(=O)C(Oc3ccc(C(F)(F)F)cc3)CCOC(=O)C/C=C/[C@@H]2C)cc1 (stereo partly specified)	2.5 µM	Dose-dependent effect			
C[C@H]1/C=C/CC(=O)OCCCC(=O)N[C@@H](Cc2c[nH]c3ccccc23)C(=O)N[C@H]1c1ccccc1	> 100 µM		> 100 µM		
Cc1ccc(S(=O)(=O)n2cccc2[C@@H]2NC(=O)[C@H](Cc3c[nH]c4ccccc34)NC(=O)C[C@@H](c3ccc(Cl)cc3)NC(=O)C/C=C/[C@@H]2C)cc1	12.1 µM		> 100 µM		
Cc1ccc([C@@H]2CC(=O)N[C@@H](Cc3c[nH]c4ccccc34)C(=O)N[C@@H](c3cccn3S(=O)(=O)c3ccc(C)cc3)[C@@H](C)/C=C/CC(=O)N2)cc1	2.5 µM		> 100 µM	40%	20%
C[C@H]1/C=C/CC(=O)N[C@H](c2ccc(F)cc2)CC(=O)N[C@@H](Cc2c[nH]c3ccccc23)C(=O)N[C@H]1c1ccccc1	55.1 µM		36.2 µM		
Cc1ccc(S(=O)(=O)n2cccc2[C@@H]2NC(=O)[C@H](Cc3c[nH]c4ccccc34)NC(=O)C[C@H](CCc3ccccc3)NC(=O)C/C=C/[C@@H]2C)cc1	2.6 µM		> 100 µM		
Cc1ccc(S(=O)(=O)n2cccc2[C@@H]2NC(=O)[C@H](Cc3c[nH]c4ccccc34)NC(=O)C[C@@H](c3cccc(C(F)(F)F)c3)NC(=O)C/C=C/[C@@H]2C)cc1	52.6 µM		6.7 µM		
Cc1ccc(S(=O)(=O)n2cccc2[C@@H]2NC(=O)[C@H](Cc3c[nH]c4ccccc34)NC(=O)C[C@@H](Cc3ccc(Cl)cc3)NC(=O)C/C=C/[C@@H]2C)cc1	1.9 µM		> 100 µM		
Cc1ccc(S(=O)(=O)n2cccc2[C@@H]2NC(=O)[C@H](Cc3c[nH]c4ccccc34)NC(=O)C[C@@H](CCc3ccccc3)NC(=O)C/C=C/[C@@H]2C)cc1	2.7 µM		> 100 µM	54%	12%
